Assay results: ChEMBL document CHEMBL4513216, “Probing the Open Global Health Chemical Diversity Library for Multistage-Active Starting Points for Next-Generation Antimalarials” (ACS Infect Dis, 2020)

Experiment: Toxicity liver stage against HepG2, at 10uM
Format: cell-based
Parameters: test concentration 10 uM, cell line HepG2-A16-CD81EGFP
Settings: human, HepG2-A16-CD81EGFP cells; read-out: INHIBITION
Procedure, shortened: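 Uninfected HepG2-A16-CD81EGFP cells, 3 × 10^3 per well, 1536-well, plated on prespotted compound at 10 μM final, parasite-free screening media added to match infected plates; puromycin 10 μM positive, DMSO 0.5% negative; run in parallel with 48 h PbLuc assay at 37 °C, 5% CO2; viability by CellTiter-Glo luminescence, normalized to controls.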

Structure (SMILES)	cytotoxicity at 10 µM [%]
CN(C)S(=O)(=O)N1CCC2(COCc3cnc(-c4ccccc4)nc32)C1 (centres undefined)	-13.6
CCC(C)CNC(=O)[C@@H]1CCCN1c1nccc(Nc2ccccc2)n1 (some centres undefined)	3.57
CC(C)CC(CCO)CNC(=O)N1CC(C)(C)C1(C)C (centres undefined)	-2.48
Cc1nc(CO[C@@H]2CC[C@H]3[C@H]2OCCN3Cc2cccnc2)cs1	-1.43
CCCN1CCC(N2CCN(c3cc(C)nc(C)c3)CC2)CC1	-11.2
Cc1cc(CN(C)C(=O)c2cc(COc3ccccc3)[nH]n2)n[nH]1	5.76
CCCS(=O)(=O)N1CCO[C@H]2[C@H](OCc3ccccn3)CC[C@@H]21	-9
CC(=O)N1CCN(c2ccc(Cl)nn2)C(=O)C1	6.69
CCN(CC)C(=O)c1cc(-c2cccc(Cl)c2)no1	-8.79
Cc1ccc(C(=O)N2CCC3(CCC(=O)N(C(C)C)C3)CC2)c(O)c1	17.5
Cc1cnc(N)c(C(=O)C2CCN(C(=O)c3ccccc3F)CC2)c1	9.96
COc1cccc(COCC(=O)N2CCCCCC2)c1	-3.48
CC(=O)Nc1nc2c(s1)C1(CCCC1)Nc1ccccc1S2	-9.99
CNC(=O)NCc1nn(-c2ccccc2)c2c1CCC2	-10.8
CC1CCCN(CCCNC(=O)c2ccc(N(C)S(C)(=O)=O)cc2Cl)C1 (centres undefined)	-2.28
CCc1nnc(Nc2cccc(C3CCN(CC4CC4)CC3)n2)s1	-26.8
Cc1ccc(N2CCO[C@H]3CN(Cc4ccncc4)C[C@H]32)nn1	1.23
CC(C)(C(=O)NCC1CCN(Cc2ncc[nH]2)C1)c1ccccc1 (centres undefined)	2.15
CCN(CC(C)C#N)C(=O)c1cccc(COc2ccc(C)nc2)c1 (centres undefined)	5.8
O=C(c1ccncc1)N1CCC2(CC1)C(=O)Nc1ccccc12	-146
CCc1n[nH]c(C2CN(C(=O)c3cnn(CC)c3)CCO2)n1 (centres undefined)	-2.87
Cn1ccc(CN2CCC(c3ccccc3)CC2)cc1=O	-6.46
Fc1ccc(CN2CC[C@H]3O[C@@H](COCc4cccnc4)CC[C@H]32)cc1	-70
CN(Cc1nc2ccccc2c(=O)[nH]1)C1CC(=O)N(C2CC2)C1=O (centres undefined)	4.09
CCC(CO)(CO)NC(=O)C1CCC(=O)N(CCc2ccccc2)C1 (centres undefined)	-2.78
CC(C)NC(=O)c1nnn(-c2cccc(C(F)(F)F)c2)c1C1CC1	-19
Cc1cnn(CCCNC(=O)NCCS(=O)(=O)Nc2ccccc2)c1	1.07

Structure (SMILES)	cytotoxicity at 10 µM [%]
Cc1nc(CN(C)CC2CCCN2c2cccnn2)oc1C (centres undefined)	-4.25
Cc1[nH]ncc1C(=O)N1CCN(CC(O)C(C)(C)C)CC1 (centres undefined)	-0.00964
CCN(Cc1nc(COC)no1)C(=O)CCNC(=O)c1ccccc1F	-4.17
COc1cccc(C(=O)NS(=O)(=O)c2cccc(C#N)c2)c1OC	-8.06
CC(C)N(CCNC(=O)N1CCCC(N(C)C)C1)C1CC1 (centres undefined)	-0.211
c1cnn(CC2CCCCN2c2ncnc3ccsc23)c1 (centres undefined)	-13.9
O=C(c1cocn1)N1CCC[C@]2(C[C@@H](OCC3CC3)CO2)C1	-76.4
CC(=O)N1CCN(CCNc2snc(Cl)c2C#N)CC1	5.69
O=C(NC1CC1)N1CCc2ccc(=O)n(CCN3CCCC3)c2CC1	-0.603
Cc1cc(OC(F)F)c(C(=O)NCC(O)c2cccc(F)c2)s1 (centres undefined)	-4.3
Cn1c2c(c(=O)c3ccccc31)CCC(C)(C)O2	2.76
CCCn1cc(C(=O)N2CCCC2(C)c2nc(C)cc(N)n2)cn1 (centres undefined)	-1.13
CNC(=O)CN1CCc2c(CNc3nccs3)n[nH]c2C1	3.25
Oc1cc(-c2ccsc2)nc(C2CCN(Cc3cccnc3)CC2)n1	2.95
CCn1cc(CNC(C)c2noc(-c3ccc(Cl)cc3)n2)cn1 (centres undefined)	3.63
Cc1cc(N2CCCCC2)c(C#N)c(C)n1	-6.16
CC1CC(NS(=O)(=O)c2ccc(C(F)(F)F)nc2)C1 (centres undefined)	23.1
CC(=O)N1CCC2(CC1)C(=O)N(CC1CCN(C)CC1)c1ccccc12	1.73
CCN(CCNC(=O)c1cccc(C)c1C)C1CC1	3.43
N#Cc1ccc(CNC(=O)NC2CCCN(c3ncccn3)C2)cc1 (centres undefined)	5.38
CCC1CCCCN1C(=O)Cn1nc(-c2ccc(C)s2)cc(N)c1=O (centres undefined)	2.64
CN1CC[C@H]2CN(C(=O)COCc3nc4cc(F)ccc4[nH]3)C[C@H]21	2.77
N#Cc1cccc(CN2CCC3(CC2)CC(c2ccncc2)C(=O)N3)c1 (centres undefined)	3.44
Cc1ccc(NC(=O)N(CCO)Cc2ccsc2)cc1	3.58
COc1ccc(CN2CCC3(CC2)CC(c2cccnc2)CO3)cc1 (centres undefined)	-0.259
CCSCc1cccc(NCc2cccnc2)c1	-1.32
Cc1ccnc(OCC(=O)N2CCC(C(N)=O)CC2)n1	-17.7
